Results: ChEMBL document CHEMBL3400032 (Bioorg Med Chem, 2015)
The source made the active and inactive calls. The rule behind the calls is not given here.

Columns and labels:
[1] = Drug metabolism in human liver S9 fraction assessed as 2-(3-aminopiperidin-1-yl)-3-(2-chlorobenzyl)-5-methyl-4-oxo-4,5-dihydro-3H-imidazo[4,5-c]quinoline-8-carboxylic acid formation at 1 uM after 30 mins by HPLC/MS/MS analysis relative to control; type: ADME, subcellular; conditions: s9, 0.5 h
Method in brief: (§1)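 Test compound at 1 µM final, incubated 30 min at 37 °C in serum, or in S9 mix (50 mM potassium phosphate pH 7.4, 3 mM NADPH, 1 mg protein/mL pooled male SD rat or human liver S9). Preincubated 5 min at 37 °C, compound added in acetonitrile–water (1:1), stopped with ice-cold acetonitrile, centrifuged, filtered, parent and carboxylate hydrolysate quantified by HPLC-MS/MS.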

[2] = Solubility of the compound at pH 5.5; type: physicochemical; conditions: buffer
Serum [3] = assay: Drug metabolism in rat serum assessed as 2-(3-aminopiperidin-1-yl)-3-(2-chlorobenzyl)-5-methyl-4-oxo-4,5-dihydro-3H-imidazo[4,5-c]quinoline-8-carboxylic acid formation at 1 uM after 30 mins by HPLC/MS/MS analysis relative to control; type: ADME, cell-free; conditions: 0.5 h; method in brief: as §1
Rattus norvegicus [4] = assay: AUC in rat assessed as 2-(3-aminopiperidin-1-yl)-3-(2-chlorobenzyl)-5-methyl-4-oxo-4,5-dihydro-3H-imidazo[4,5-c]quinoline-8-carboxylic acid level at 20 mg/kg, po; type: ADME, organism-based, Plasma; set-up: dose 20 mg/kg, route oral; conditions: in vivo
Serum [5] = assay: Drug metabolism in human serum assessed as 2-(3-aminopiperidin-1-yl)-3-(2-chlorobenzyl)-5-methyl-4-oxo-4,5-dihydro-3H-imidazo[4,5-c]quinoline-8-carboxylic acid formation at 1 uM after 30 mins by HPLC/MS/MS analysis relative to control; type: ADME, cell-free; conditions: 0.5 h; method in brief: as §1
Rattus norvegicus [6] = assay: Reduction of blood glucose level in po dosed Zucker fatty rat model by OGTT analysis; type: functional, organism-based
Rattus norvegicus [7] = assay: In vivo inhibition of DPP4 in Sprague-Dawley rat at 3 mg/kg, po after 1 hr; type: functional
Method in brief: (§2)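 Male SD rats, 11 weeks, fasted 24 h before predose sampling and throughout; single oral gavage 3 mg/kg. Blood taken −0.5, 1, 2, 4, 6, 10, 24 h. Plasma DPP-4 activity: Gly-Pro-MCA substrate, HEPES/NaCl/MgCl2 buffer pH 7.8, stopped with 5% acetic acid after 20 min, AMC fluorescence 360/460 nm against AMC standard curve; duplicates, background-subtracted, mU/mL plasma.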

[8] = Drug metabolism in rat serum assessed as compound remaining at 1 uM after 30 mins by HPLC/MS/MS analysis relative to control; type: ADME, cell-free; conditions: read-out: Stability; method in brief: as §1
[9] = Drug metabolism in human liver S9 fraction assessed as compound remaining at 1 uM after 30 mins by HPLC/MS/MS analysis relative to control; type: ADME, subcellular; conditions: read-out: Stability; method in brief: as §1
Rattus norvegicus [10] = assay: Cmax in rat assessed as 2-(3-aminopiperidin-1-yl)-3-(2-chlorobenzyl)-5-methyl-4-oxo-4,5-dihydro-3H-imidazo[4,5-c]quinoline-8-carboxylic acid level at 20 mg/kg, po; type: ADME, organism-based; set-up: dose 20 mg/kg, route oral; conditions: in vivo
Rattus norvegicus [11] = assay: Tmax in rat assessed as 2-(3-aminopiperidin-1-yl)-3-(2-chlorobenzyl)-5-methyl-4-oxo-4,5-dihydro-3H-imidazo[4,5-c]quinoline-8-carboxylic acid level at 20 mg/kg, po; type: ADME, organism-based; set-up: dose 20 mg/kg, route oral; conditions: in vivo
Rattus norvegicus [12] = assay: Oral bioavailability in rat assessed as 2-(3-aminopiperidin-1-yl)-3-(2-chlorobenzyl)-5-methyl-4-oxo-4,5-dihydro-3H-imidazo[4,5-c]quinoline-8-carboxylic acid level at 20 mg/kg; type: ADME, organism-based; conditions: in vivo
[13] = Drug metabolism in Sprague-Dawley rat liver S9 fraction assessed as 2-(3-aminopiperidin-1-yl)-3-(2-chlorobenzyl)-5-methyl-4-oxo-4,5-dihydro-3H-imidazo[4,5-c]quinoline-8-carboxylic acid formation at 1 uM after 30 mins by HPLC/MS/MS analysis relative to control; type: ADME, subcellular; conditions: s9, 0.5 h; method in brief: as §1
Plasma = assay: Plasma concentration in rat at 20 mg/kg, po; type: ADME, organism-based; set-up: dose 20 mg/kg, route oral; conditions: in vivo
Method in brief: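 Rats dosed orally with prodrug; plasma levels of prodrug and carboxylate active metabolite measured over time, limit of quantification 1.0 ng/mL.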

Rattus norvegicus [14] = assay: Reduction of blood glucose level in Zucker fatty rat model at 1 mg/kg, po by OGTT analysis; type: functional, organism-based; set-up: dose 1 mg/kg
[15] = Solubility of the compound at pH 2.5; type: physicochemical; conditions: buffer
[16] = Solubility of the compound at pH 7.4; type: physicochemical; conditions: buffer
Rattus norvegicus [17] = assay: In vivo inhibition of DPP4 in Sprague-Dawley rat at 3 mg/kg, po after 10 hrs; type: functional; method in brief: as §2
[18] = Permeability of the compound at pH 7.4 by PAMPA; type: ADME; conditions: read-out: permeability
[19] = Drug metabolism in human serum assessed as compound remaining at 1 uM after 30 mins by HPLC/MS/MS analysis relative to control; type: ADME, cell-free; conditions: read-out: Stability; method in brief: as §1
[20] = Drug metabolism in Sprague-Dawley rat liver S9 fraction assessed as compound remaining at 1 uM after 30 mins by HPLC/MS/MS analysis relative to control; type: ADME, subcellular; conditions: read-out: Stability; method in brief: as §1
[21] = Permeability of the compound at pH 5 by PAMPA; type: ADME; conditions: read-out: permeability
Rattus norvegicus [22] = assay: AUC in rat assessed as 2-(3-aminopiperidin-1-yl)-3-(2-chloro-5-fluorobenzyl)-5-methyl-4-oxo-4,5-dihydro-3H-imidazo[4,5-c]quinoline-7-carboxylic acid level at 10 mg/kg, po; type: ADME, organism-based, Plasma; set-up: dose 10 mg/kg, route oral; conditions: in vivo
Rattus norvegicus [23] = assay: Oral bioavailability in rat assessed as 2-(3-aminopiperidin-1-yl)-3-(2-chloro-5-fluorobenzyl)-5-methyl-4-oxo-4,5-dihydro-3H-imidazo[4,5-c]quinoline-7-carboxylic acid level at 10 mg/kg; type: ADME, organism-based; conditions: in vivo
Dipeptidyl peptidase 4 = Dipeptidyl peptidase 4 (Homo sapiens, UniProt P27487); assay: Inhibition of human DPP4
Rattus norvegicus [24] = assay: Tmax in rat assessed as 2-(3-aminopiperidin-1-yl)-3-(2-chloro-5-fluorobenzyl)-5-methyl-4-oxo-4,5-dihydro-3H-imidazo[4,5-c]quinoline-8-carboxylic acid level at 10 mg/kg, po; type: ADME, organism-based; set-up: dose 10 mg/kg, route oral; conditions: in vivo
Rattus norvegicus [25] = assay: AUC in rat assessed as 2-(3-aminopiperidin-1-yl)-3-(2-chloro-5-fluorobenzyl)-5-methyl-4-oxo-4,5-dihydro-3H-imidazo[4,5-c]quinoline-8-carboxylic acid level at 10 mg/kg, po; type: ADME, organism-based, Plasma; set-up: dose 10 mg/kg, route oral; conditions: in vivo
Rattus norvegicus [26] = assay: Cmax in rat assessed as 2-(3-aminopiperidin-1-yl)-3-(2-chloro-5-fluorobenzyl)-5-methyl-4-oxo-4,5-dihydro-3H-imidazo[4,5-c]quinoline-8-carboxylic acid level at 10 mg/kg, po; type: ADME, organism-based; set-up: dose 10 mg/kg, route oral; conditions: in vivo
Rattus norvegicus [27] = assay: Oral bioavailability in rat assessed as 2-(3-aminopiperidin-1-yl)-3-(2-chloro-5-fluorobenzyl)-5-methyl-4-oxo-4,5-dihydro-3H-imidazo[4,5-c]quinoline-8-carboxylic acid level at 10 mg/kg; type: ADME, organism-based; conditions: in vivo
Serum [28] = assay: Drug metabolism in rat serum assessed as 2-(3-aminopiperidin-1-yl)-3-(2-chlorobenzyl)-5-methyl-4-oxo-4,5-dihydro-3H-imidazo[4,5-c]quinoline-7-carboxylic acid formation at 1 uM after 30 mins by HPLC/MS/MS analysis relative to control; type: ADME, cell-free; conditions: 0.5 h; method in brief: as §1
Rattus norvegicus [29] = assay: AUC in rat assessed as 2-(3-aminopiperidin-1-yl)-3-(2-chlorobenzyl)-5-methyl-4-oxo-4,5-dihydro-3H-imidazo[4,5-c]quinoline-7-carboxylic acid level at 20 mg/kg, po; type: ADME, organism-based, Plasma; set-up: dose 20 mg/kg, route oral; conditions: in vivo
[30] = Drug metabolism in Sprague-Dawley rat liver S9 fraction assessed as 2-(3-aminopiperidin-1-yl)-3-(2-chlorobenzyl)-5-methyl-4-oxo-4,5-dihydro-3H-imidazo[4,5-c]quinoline-7-carboxylic acid formation at 1 uM after 30 mins by HPLC/MS/MS analysis relative to control; type: ADME, subcellular; conditions: s9, 0.5 h; method in brief: as §1
Serum [31] = assay: Drug metabolism in human serum assessed as 2-(3-aminopiperidin-1-yl)-3-(2-chlorobenzyl)-5-methyl-4-oxo-4,5-dihydro-3H-imidazo[4,5-c]quinoline-7-carboxylic acid formation at 1 uM after 30 mins by HPLC/MS/MS analysis relative to control; type: ADME, cell-free; conditions: 0.5 h; method in brief: as §1
Rattus norvegicus [32] = assay: Tmax in rat assessed as 2-(3-aminopiperidin-1-yl)-3-(2-chlorobenzyl)-5-methyl-4-oxo-4,5-dihydro-3H-imidazo[4,5-c]quinoline-7-carboxylic acid level at 20 mg/kg, po; type: ADME, organism-based; set-up: dose 20 mg/kg, route oral; conditions: in vivo
Rattus norvegicus [33] = assay: Cmax in rat assessed as 2-(3-aminopiperidin-1-yl)-3-(2-chlorobenzyl)-5-methyl-4-oxo-4,5-dihydro-3H-imidazo[4,5-c]quinoline-7-carboxylic acid level at 20 mg/kg, po; type: ADME, organism-based; set-up: dose 20 mg/kg, route oral; conditions: in vivo
[34] = Drug metabolism in human liver S9 fraction assessed as metabolite 3 formation at 1 uM after 30 mins by HPLC/MS/MS analysis relative to control; type: ADME, subcellular; conditions: s9, 0.5 h; method in brief: as §1
Rattus norvegicus [35] = assay: Oral bioavailability in rat assessed as 2-(3-aminopiperidin-1-yl)-3-(2-chlorobenzyl)-5-methyl-4-oxo-4,5-dihydro-3H-imidazo[4,5-c]quinoline-7-carboxylic acid level at 20 mg/kg; type: ADME, organism-based; conditions: in vivo

Dipeptidyl peptidase 4, sequence (P27487 whole entry): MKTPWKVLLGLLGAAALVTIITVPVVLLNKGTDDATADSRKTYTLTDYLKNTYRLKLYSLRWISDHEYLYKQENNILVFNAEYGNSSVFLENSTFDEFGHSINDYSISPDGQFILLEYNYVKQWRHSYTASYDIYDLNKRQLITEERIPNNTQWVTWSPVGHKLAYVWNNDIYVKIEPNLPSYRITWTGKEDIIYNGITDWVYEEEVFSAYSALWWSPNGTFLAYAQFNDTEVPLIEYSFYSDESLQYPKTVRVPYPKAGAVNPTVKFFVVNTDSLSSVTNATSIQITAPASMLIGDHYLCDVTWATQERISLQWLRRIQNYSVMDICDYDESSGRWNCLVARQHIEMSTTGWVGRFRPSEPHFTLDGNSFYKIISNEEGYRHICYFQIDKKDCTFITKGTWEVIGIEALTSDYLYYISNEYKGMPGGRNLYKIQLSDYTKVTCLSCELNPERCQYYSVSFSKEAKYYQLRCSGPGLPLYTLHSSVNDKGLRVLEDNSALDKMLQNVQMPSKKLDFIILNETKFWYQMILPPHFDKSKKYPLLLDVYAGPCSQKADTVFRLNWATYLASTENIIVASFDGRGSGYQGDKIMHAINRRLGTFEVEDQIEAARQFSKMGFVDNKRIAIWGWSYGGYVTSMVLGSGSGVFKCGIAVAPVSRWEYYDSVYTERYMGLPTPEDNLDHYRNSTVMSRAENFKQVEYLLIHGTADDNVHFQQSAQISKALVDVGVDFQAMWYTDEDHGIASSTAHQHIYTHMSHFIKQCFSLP

Structure (SMILES)	solubility [2] [µg/mL]	remaining at 0.5 h, 1 µM [8] [%]	remaining at 0.5 h, 1 µM [9] [%]	solubility [15] [µg/mL]	solubility [16] [µg/mL]	Papp [18] [×10⁻⁶ cm/s]	remaining at 0.5 h, 1 µM [19] [%]	remaining at 0.5 h, 1 µM [20] [%]	Papp [21] [×10⁻⁶ cm/s]	further results
Cc1oc(=O)oc1COC(=O)c1ccc2c(c1)c1nc(N3CCC[C@@H](N)C3)n(Cc3ccccc3Cl)c1c(=O)n2C.Cl	3	< 0.5	7.8	210	< 1	12.1	< 0.5	< 0.5	10.3	Drug metabolism [1]: metabolite_detected; Drug metabolism (Serum [3]): metabolite_detected; AUC (Rattus norvegicus [4]): 728 ng·h/mL; Drug metabolism (Serum [5]): metabolite_detected; Activity (Rattus norvegicus [6]): Dose-dependent effect; inhibition in vivo at 3 mg/kg (Rattus norvegicus [7]): 87%; Cmax (Rattus norvegicus [10]): 94.1 ng/mL; Tmax (Rattus norvegicus [11]): 2 h; F (Rattus norvegicus [12]): 35%; Drug metabolism [13]: metabolite_detected; Cp (Plasma): < 1 ng/mL; Activity (Rattus norvegicus [14]): Active; inhibition in vivo at 3 mg/kg (Rattus norvegicus [17]): 64%
Cc1oc(=O)oc1COC(=O)c1ccc2c3nc(N4CCC[C@@H](N)C4)n(Cc4cc(F)ccc4Cl)c3c(=O)n(C)c2c1.Cl	1	< 0.5	13	47	< 1	15.9	< 0.5	3.6	15.8	AUC (Rattus norvegicus [22]): 43.9 ng·h/mL; F (Rattus norvegicus [23]): 4.8%
Cc1oc(=O)oc1COC(=O)c1ccc2c(c1)c1nc(N3CCC[C@@H](N)C3)n(Cc3cc(F)ccc3Cl)c1c(=O)n2C.Cl	2	< 0.5	3.5	25	< 1	8.4	< 0.5	1	11	IC50 (Dipeptidyl peptidase 4): 4.7 nM; Tmax (Rattus norvegicus [24]): 2 h; AUC (Rattus norvegicus [25]): 72.7 ng·h/mL; Cmax (Rattus norvegicus [26]): 14.8 ng/mL; F (Rattus norvegicus [27]): 11.7%
Cc1oc(=O)oc1COC(=O)c1ccc2c3nc(N4CCC[C@@H](N)C4)n(Cc4ccccc4Cl)c3c(=O)n(C)c2c1.Cl	2	< 0.5	17	54	2	14.2	< 0.5	1	12.5	Drug metabolism (Serum [28]): metabolite_detected; AUC (Rattus norvegicus [29]): 61.9 ng·h/mL; Drug metabolism [30]: metabolite_detected; Drug metabolism (Serum [31]): metabolite_detected; Tmax (Rattus norvegicus [32]): 0.25 h; Cmax (Rattus norvegicus [33]): 81.7 ng/mL; Drug metabolism [34]: metabolite_detected; F (Rattus norvegicus [35]): 4%
